SR-BI DiI-HDL act – activators of SR-BI mediated DiI-HDL uptake, primary screen, ldlA[mSR-BI] CHO cells, DiI fluorescence; 3 h; 100 = double the neutral-control signal; activation, % at 12.5 µM; hit rate 0.096% among 320,000;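 active = mean replicate activation of at least 60% and every replicate at or above 60%; inconclusive = mean or all-replicate condition met, but not both; inactive = mean below 60% and not all replicates reaching 60%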;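 also: 0% = median plate neutral-control signal and 100% = twice that signal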
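Material – SR-BI-overexpressing, LDLR-lacking CHO cells · Medium – BSA-supplemented, HEPES-buffered Ham's F12, pH 7.4 · Doses – single concentration · Times – compound with DiI-HDL co-incubation, 3 h at 37 °C · Measured by – bottom-read fluorescence, 550/595 nm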
Xi reactivation – activators of inactive X chromosome reactivation, primary screen, imaging, XiGFP fibroblasts, GFP high-content imaging, set 2; AID 743238, 2013; hit rate 0.055% among 360,000; activation, % at 7.58 µM; XiGFP mouse fibroblasts, % GFP-positive cells imaging, 3 d; cells co-treated with 5-aza-dC sensitizer; scaled so ellipticine positive control = 100%;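 active = mean normalized replicate activation at least 10% and every replicate at or above 10%; inconclusive = only one of the two criteria met; inactive = mean below 10% and not all replicates reach 10%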;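 also: 0% = median of on-plate neutral control wells and 100% = ellipticine 6 µM median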
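Material: SV40-immortalized XiGFP fibroblast cells, line 68-5-11 | Buffer or medium: DMEM containing 5-aza-dC | Dosing: One concentration, pinned | Times: 3 d treatment, 15 min room-temperature fixation | Controls: Ellipticine 6 µM positive control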
rRNA inh HTS – reduced GFP signal of wild-type E. coli, primary screen, bacterial rRNA inhibitor project, GFP/RFP fluorescence, OD600, single point; GFP signal change (wild-type ribosome), % (test concentration not listed); hit rate 1.6% among 350,000; E. coli WT GFP vs humanized-ribosome RFP mutants, 24 h; active compounds read low; DMSO median 0, no signal -100; AID 720706, 2013;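 active = significant combined selectivity score with lowered wild-type GFP, culture density cut under 30%, mutant RFP and density less affected; inactive = any of these conditions unmet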
SR-BI HDL uptake – inhibitors of SR-BI mediated HDL lipid uptake, primary screen, ldlA[mSR-BI] cells, fluorescence, single point. Scavenger receptor class B member 1 (Mus musculus), Q61009. ldlA[mSR-BI] CHO cells, DiI-HDL uptake fluorescence, 3 h. inhibition, % at 12.5 µM. hit rate 0.96% among 320,000. AID 488896, 2010;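 active = mean replicate inhibition of at least 70% and a set share of replicates each scoring 70 or more; inconclusive = meets just one of the two criteria; inactive = fails both criteria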;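 also: 0% = median of neutral control wells and 100% = median of positive control wells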
dFosB activator – activators of delta FosB homodimer, primary screen, biochemical, fluorescence polarization, TAMRA-CDK5 oligo, single point. purified delta FosB; percent of positive-control signal above neutral wells. activation, % at 25 µM. hit rate 0.99% among 340,000;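 active = mean activation above about 17%, with every replicate also reaching it, limit read from the data, passing the limit was not always enough; inconclusive = only one of the two conditions met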
Target sequence (P13346 whole entry, looked up): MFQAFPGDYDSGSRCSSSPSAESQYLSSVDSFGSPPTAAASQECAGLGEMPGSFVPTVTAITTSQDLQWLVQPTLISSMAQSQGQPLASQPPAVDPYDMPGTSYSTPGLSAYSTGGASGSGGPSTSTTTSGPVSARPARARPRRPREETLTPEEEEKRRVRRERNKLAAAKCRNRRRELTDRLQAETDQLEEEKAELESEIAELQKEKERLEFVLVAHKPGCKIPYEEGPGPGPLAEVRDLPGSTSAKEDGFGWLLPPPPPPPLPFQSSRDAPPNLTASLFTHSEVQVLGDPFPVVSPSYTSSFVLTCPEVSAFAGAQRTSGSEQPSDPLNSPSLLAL
PvdQ acylase – P. aeruginosa PvdQ acylase inhibitors, primary screen, biochemical, fluorescence, plate reader and imaging, single point; purified PvdQ acylase; inhibition, % at 10 µM; hit rate 0.063% among 340,000; in the data active = inhibition above about 30%, passing the limit was not always enough; inconclusive = no clear call, values can overlap the other calls;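 also: 0% = vehicle neutral wells and 100% = reference inhibitor wells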
* hit, by the source's call; u = inconclusive; x = no result shown. Sampled rows, rich in hits. Any-hit rate of the full collection: about 2.6%.

SMILES	SR-BI DiI-HDL act	Xi reactivation	rRNA inh HTS	SR-BI HDL uptake	dFosB activator	PvdQ acylase
COC(=O)c1ccc(NC(=S)N2CCCC2)cc1	-1	-1	20	1	2	42*
O=C(NCc1ccc(-c2nc3ccccc3s2)cc1)c1ccco1	29	0	-20*	-29	-2	3
CCCNC(=O)C[C@H]1C[C@@H]2c3cc(NC(=O)C4CCC4)ccc3O[C@@H]2[C@@H](CO)O1	x	0	-2	x	x	x
CCOc1cccc(C(=O)Nc2ccc3oc(Cc4ccc(Cl)cc4)nc3c2)c1	-52	x	-30*	52	-3	-11
O=C(Nc1ccc(S(=O)(=O)Nc2cnc3ccccc3n2)cc1)c1ccc(F)cc1	14	0	9	-14	-3	-4
Cc1cc2cc3c(cc2nc1SCC(=O)N1CCN(C(=O)c2ccco2)CC1)OCO3	-23	x	x	23	-6	-8
CCc1ccc(-c2nc(CS(=O)CC(=O)NCc3ccccc3)c(C)o2)cc1 (configuration not stated)	29	0	-4	-29	-14	-14
CC(Oc1cc2oc(=O)c3c(c2cc1Cl)CCC3)C(=O)NCc1cccnc1 (configuration not stated)	-86	0	0	86*	-1	0
Cc1ccc(C)c(NC(=O)CN(C)C(=O)C2CCN(S(=O)(=O)c3ccc4c(c3)OCCO4)CC2)c1	28	0	-2	-28	-1	-3
Cc1nn(Cc2ccc(Cl)c(Cl)c2)c(C)c1NC(=O)c1cc(-c2ccc3c(c2)OCO3)on1	-13	x	x	13	-11	-2
COc1ccc(-c2csc(NC(=O)Nc3ccccc3)n2)cc1	-48	0	-10	48	0	0
Clc1cccc(OCCOCCN2CCNCC2)c1Cl	x	0	-16*	x	x	x
CC(C)Cn1nc(C(=O)Nc2cccc(S(=O)(=O)N3CCCC3)c2)c2ccccc2c1=O	-54	0	-5	54	-14	11
O=C(c1cccs1)c1sccc1Cc1ccccc1	-14	0	-16*	14	6	5
O=C(Nc1ccc(Cl)c(Cl)c1)Nc1ccccc1O	-78	0	-54	78*	-3	-11
Nc1cc([N+](=O)[O-])cc2oc(-c3ccccc3)cc12	-70	0	-4	70*	2	4
CN(C)S(=O)(=O)c1cccc(C(=O)Nc2ccc3c(c2)CCC3)c1	-60	0	-19*	60	-11	-14
COc1ccc(-c2nc3ccccc3o2)cc1OC	-9	0	-4	9	-27	-3
O=C(Nc1ccccc1N1CCCCC1)c1cccc(Cl)c1	-67	0	-7	67	2	-15
COc1ccccc1C(=O)NCCC(=O)Nc1ccc(S(=O)(=O)N2CCCC(C)C2)cc1 (configuration not stated)	-19	0	-6	19	-8	6
Cc1cc(C)c(S(=O)(=O)N2CCOCC2)cc1NS(=O)(=O)c1cc(OCC(N)=O)c(C)cc1Cl	6	0	-18	-6	-5	-7
CCOC(=O)c1ccc(NC(=O)CNNC(=O)COc2ccccc2C)cc1	-14	0	-29*	14	-6	-8
O=c1c2c3nc4ccccc4nc3n(/N=C/c3ccco3)c2ncn1CCC1=CCCCC1	67*	x	x	-67	-1	-5
Cc1cccc(NC(=O)c2c([N+](=O)[O-])c(C(C)(C)C)nn2C)c1	-8	0	13	8	-2	-19
COc1cc2c(cc1NC(=S)Nc1cccc3ccccc13)oc1ccccc12	-77	x	x	77*	11	-11
COc1ccc(C(Nc2cccc([N+](=O)[O-])c2)P(=O)(OC(C)C)OC(C)C)cc1 (configuration not stated)	-4	1	-2	4	-5	7
CC(OC(=O)c1ccco1)C(=O)NC1CCCCC1 (configuration not stated)	-17	x	x	17	-9	-4
CC(=O)Nc1ccc(NC(C)=O)c(NC2OCC(O)C(O)C2O)c1 (configuration not stated)	x	0	8	x	-2	-13
COc1cccc(/C=C/C(=O)NCc2cn3cc(Cl)ccc3n2)c1	10	0	-17	-10	17*	16
COCc1cc(C)nc2sc(C(=O)Nc3ccccc3Br)c(N)c12	-79	0	11	79*	6	-3
